This experiment addresses DNA-(apurinic or apyrimidinic site) endonuclease (Homo sapiens, UniProt P27695). Description: Inhibition of full length human APE1 assessed as reduction in endonuclease activity by measuring DNA cleavage of abasic sites using 6-FAM labelled two annealed oligonucleotides as AP site mimic substrate by fluorescence-based assay. Put shortly:
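Purified full-length APE1 (0.25-1.25 nM) added at once to 50 nM annealed duplex: 5'-6-FAM-labelled AP-site-mimic strand paired with a quencher-labelled strand. Buffer 50 mM Tris, 1 mM MgCl2, 50 mM NaCl, pH 7.5. Compound in triplicate, 10-point 1:2 dilution from 100 μM. Fluorescence from cleavage read kinetically at five 1-min intervals. Reaction rate compared with DMSO vehicle.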

Each structure is given as a SMILES string.

Sequence of DNA-(apurinic or apyrimidinic site) endonuclease (P27695 whole entry): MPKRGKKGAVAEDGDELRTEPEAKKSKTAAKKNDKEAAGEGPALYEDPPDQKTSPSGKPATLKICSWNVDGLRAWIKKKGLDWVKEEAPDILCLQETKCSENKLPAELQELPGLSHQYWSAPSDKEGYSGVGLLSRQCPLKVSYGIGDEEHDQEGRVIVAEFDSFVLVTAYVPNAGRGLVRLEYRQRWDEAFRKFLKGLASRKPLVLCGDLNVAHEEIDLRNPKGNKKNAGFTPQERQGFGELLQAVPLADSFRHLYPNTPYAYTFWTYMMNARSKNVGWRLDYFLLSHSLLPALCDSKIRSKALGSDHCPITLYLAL

As a reminder, the IC50 is the midpoint of a concentration-inhibition curve. Turning to `Cc1ccc(S(=O)(=O)n2cccc2[C@@H]2NC(=O)[C@H](Cc3c[nH]c4ccccc34)NC(=O)C(c3ccccc3)CCOC(=O)C/C=C/[C@@H]2C)cc1` (some centres not stated), the IC50 turned out to be 1.2 µM.
To `Cc1ccc(S(=O)(=O)n2cccc2[C@@H]2NC(=O)[C@H](Cc3c[nH]c4ccccc34)NC(=O)C(Oc3ccccc3)CCOC(=O)C/C=C/[C@@H]2C)cc1` (some centres not stated) belongs 5.4 µM.

For the origin of these results see BindingDB's records for doi:10.1021/acs.jmedchem.8b01529 (Boston University, 2019).
